ChEMBL document CHEMBL4251654, “Structure-based design of human immuno- and constitutive proteasomes inhibitors” (Eur J Med Chem, 2018)
Active and inactive are the calls of the source. No cut-off for these calls is given here.

How the values were obtained:
[1] = target: T1, Proteasome subunit beta type-10 (Homo sapiens) (UniProt P40306); test: Inhibition of human 20S immunoproteasome beta-2 at 50 uM using BocLRR-AMC as substrate incubated for 15 mins measured for 45 mins by fluorescence assay relative to control
T1 sequence (whole entry): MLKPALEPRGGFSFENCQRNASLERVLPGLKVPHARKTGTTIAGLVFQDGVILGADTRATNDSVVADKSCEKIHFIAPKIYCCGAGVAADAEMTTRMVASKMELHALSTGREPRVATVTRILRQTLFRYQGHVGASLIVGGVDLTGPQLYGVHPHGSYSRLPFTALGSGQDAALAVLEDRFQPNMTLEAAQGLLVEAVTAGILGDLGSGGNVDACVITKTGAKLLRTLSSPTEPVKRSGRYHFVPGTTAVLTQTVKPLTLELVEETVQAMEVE

[2] = target: T2, Proteasome component C5 (Homo sapiens) (UniProt P20618); test: Inhibition of human 20S constitutive proteasome beta-1 at 50 uM using Z-LLE-betaNA as substrate incubated for 15 mins measured for 45 mins by fluorescence assay relative to control
T2 sequence (whole entry): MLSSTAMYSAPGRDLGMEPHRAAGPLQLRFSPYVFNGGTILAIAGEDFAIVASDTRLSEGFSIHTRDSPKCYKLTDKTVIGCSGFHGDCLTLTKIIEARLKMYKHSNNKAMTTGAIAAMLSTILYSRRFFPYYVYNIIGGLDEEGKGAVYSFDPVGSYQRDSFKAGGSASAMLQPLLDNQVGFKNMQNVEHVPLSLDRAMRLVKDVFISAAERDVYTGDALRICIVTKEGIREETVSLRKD
Method in brief: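 Human 20S constitutive proteasome, 0.3 nM, was preincubated 15 min with compound (0.001-50 μM) in pH 8 Tris-HCl 20 mM, 10% glycerol, 0.01% SDS, 2% DMSO. Z-LLE-βNA at 50 μM was added. βNA fluorescence (ex 340/em 404 nm) was monitored 45 min at 37 °C against an untreated control.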

[3] = target: Proteasome Macropain subunit (Homo sapiens) (UniProt P49721); test: Inhibition of human 20S constitutive proteasome beta-2 at 50 uM using BocLRR-AMC as substrate incubated for 15 mins measured for 45 mins by fluorescence assay relative to control
Sequence of Proteasome Macropain subunit (Homo sapiens) (P49721 whole entry): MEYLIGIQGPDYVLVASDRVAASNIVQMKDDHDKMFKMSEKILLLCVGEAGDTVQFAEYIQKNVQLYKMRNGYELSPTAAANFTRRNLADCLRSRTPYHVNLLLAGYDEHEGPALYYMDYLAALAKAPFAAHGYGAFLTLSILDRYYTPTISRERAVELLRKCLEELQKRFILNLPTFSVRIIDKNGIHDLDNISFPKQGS
Method in brief: (§1)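 Purified human 20S proteasome (cCP or iCP), 0.3 nM, preincubated 15 min with compound (0.001-50 μM) in pH 8 buffer of 20 mM Tris-HCl, 10% glycerol, 0.005% Triton X-100, 2% DMSO. Then Boc-LRR-AMC at 50 μM was added. AMC fluorescence (ex 360/em 460 nm) was followed 45 min at 37 °C. Activity is relative to an untreated control.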

[4] = test system: 20S immunoproteasome β5i (Homo sapiens); test: Inhibition of human 20S immunoproteasome beta-5 at 50 uM
[5] = test system: 20S proteasome β5 (Homo sapiens); test: Inhibition of human 20S constitutive proteasome beta-5 at 50 uM
[6] = target: T3, Proteasome subunit beta type-9 (Homo sapiens) (UniProt P28065); test: Inhibition of human 20S immunoproteasome beta-1 at 50 uM using Ac-PAL-AMC as substrate incubated for 15 mins measured for 45 mins by fluorescence assay relative to control
T3 sequence (whole entry): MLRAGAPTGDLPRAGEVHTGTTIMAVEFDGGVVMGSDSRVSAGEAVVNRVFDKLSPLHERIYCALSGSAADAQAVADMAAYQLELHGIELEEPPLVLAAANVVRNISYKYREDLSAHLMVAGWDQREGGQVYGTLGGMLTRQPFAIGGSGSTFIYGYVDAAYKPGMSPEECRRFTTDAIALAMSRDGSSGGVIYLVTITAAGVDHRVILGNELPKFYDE
Method in brief: (§2)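 Human 20S immunoproteasome (0.3 nM) was given 15 min with compound (0.001-50 μM) in pH 8 buffer of 20 mM Tris-HCl, 10% glycerol, 0.01% SDS, 2% DMSO. Ac-PAL-AMC at 50 μM was the substrate. Fluorescence (ex 360/em 460 nm) was followed 45 min at 37 °C relative to control.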

[7] = target: T4, Proteasome subunit beta type-9 (Homo sapiens, UniProt P28065); test: Inhibition of human 20S immunoproteasome beta-1 using Ac-PAL-AMC as substrate incubated for 15 mins measured for 45 mins by fluorescence assay; method in brief: as §2
T4 sequence (P28065 whole entry): T3 sequence (whole entry)

[8] = test system: 20S immunoproteasome β5i (Homo sapiens); test: Inhibition of human 20S immunoproteasome beta-5
[9] = test system: 20S proteasome β5 (Homo sapiens); test: Inhibition of human 20S constitutive proteasome beta-5
[10] = target: T5, Proteasome subunit beta type-10 (Homo sapiens, UniProt P40306); test: Inhibition of human 20S immunoproteasome beta-2 using BocLRR-AMC as substrate incubated for 15 mins measured for 45 mins by fluorescence assay
T5 sequence (P40306 whole entry): T1 sequence (whole entry)

[11] = target: T6, Proteasome subunit beta type-8 (Homo sapiens, UniProt P28062); test: Inhibition of human 20S immunoproteasome beta-5 using Suc-LLVY-AMC as substrate incubated for 15 mins measured for 45 mins by fluorescence assay
T6 sequence (P28062 whole entry): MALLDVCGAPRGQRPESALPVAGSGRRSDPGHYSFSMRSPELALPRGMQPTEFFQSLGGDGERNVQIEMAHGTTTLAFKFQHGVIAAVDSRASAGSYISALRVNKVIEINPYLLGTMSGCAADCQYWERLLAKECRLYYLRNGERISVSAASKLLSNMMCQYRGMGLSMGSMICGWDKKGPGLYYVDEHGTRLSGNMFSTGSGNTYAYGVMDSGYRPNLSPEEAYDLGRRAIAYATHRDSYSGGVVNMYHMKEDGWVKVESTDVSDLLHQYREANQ
Method in brief: (§3)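 Human 20S cCP or iCP (0.3 nM) was exposed to compound (0.001-50 μM) for 15 min in pH 8 buffer of 20 mM Tris-HCl, 10% glycerol, 0.01% SDS, 2% DMSO. Suc-LLVY-AMC at 20 μM followed. Fluorescence (ex 360/em 460 nm) was read 45 min at 37 °C versus untreated enzyme.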

[12] = target: T7, Proteasome Macropain subunit MB1 (Homo sapiens) (UniProt P28074); test: Inhibition of human 20S constitutive proteasome beta-5 at 50 uM using Suc-LLVY-AMC as substrate incubated for 15 mins measured for 45 mins by fluorescence assay relative to control; method in brief: as §3
T7 sequence (whole entry): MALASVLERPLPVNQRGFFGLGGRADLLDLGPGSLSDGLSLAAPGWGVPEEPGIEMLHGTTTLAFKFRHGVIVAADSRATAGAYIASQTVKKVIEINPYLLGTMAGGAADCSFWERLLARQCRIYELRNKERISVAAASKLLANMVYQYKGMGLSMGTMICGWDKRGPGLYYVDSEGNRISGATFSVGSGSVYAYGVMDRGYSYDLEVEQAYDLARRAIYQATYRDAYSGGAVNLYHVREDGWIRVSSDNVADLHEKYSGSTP

[13] = target: T8, Proteasome subunit beta type-8 (Homo sapiens) (UniProt P28062); test: Inhibition of human 20S immunoproteasome beta-5 at 50 uM using Suc-LLVY-AMC as substrate incubated for 15 mins measured for 45 mins by fluorescence assay relative to control; method in brief: as §3
T8 sequence (whole entry): T6 sequence (P28062 whole entry)

[14] = target: T9, Proteasome Macropain subunit MB1 (Homo sapiens, UniProt P28074); test: Inhibition of human 20S constitutive proteasome beta-5 using Suc-LLVY-AMC as substrate incubated for 15 mins measured for 45 mins by fluorescence assay; method in brief: as §3
T9 sequence (P28074 whole entry): T7 sequence (whole entry)

[15] = target: T1, Proteasome subunit beta type-10 (Homo sapiens); test: Activation of human 20S immunoproteasome beta-2 at 50 uM using BocLRR-AMC as substrate incubated for 15 mins measured for 45 mins by fluorescence assay relative to control; method in brief: as §1
Huh-7 = test: Cytotoxicity against human HuH7 cells assessed as reduction in cell viability after 48 hrs by Hoechst 33342 staining based HCS assay; type: functional; settings: Homo sapiens, Huh-7, 48 h; read-out: EC50
Method in brief: (§4)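 Cells were grown at 37 °C, 5% CO2 in medium with 10% FBS, 1% penicillin-streptomycin, 2 mM glutamine: DMEM for HuH7, MDA-MB-231 and fibroblasts, EMEM for Caco2, McCoy's for HCT116, RPMI for PC3 and NCI-H727. 4000 cells/well were seeded and dosed 24 h later at 0.1-25 μM final, from DMSO stocks. After 48 h they were fixed in ethanol/acetic acid and Hoechst-stained nuclei were counted by imaging. Survival is relative to DMSO. EC50 came from dose-response curves.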

NCI-H727 = test: Cytotoxicity against human NCI-H727 cells assessed as reduction in cell viability after 48 hrs by Hoechst 33342 staining based HCS assay; type: functional; settings: Homo sapiens, NCI-H727, 48 h; read-out: EC50; method in brief: as §4
MDA-MB-231 = test: Cytotoxicity against human MDA-MB-231 cells assessed as reduction in cell viability after 48 hrs by Hoechst 33342 staining based HCS assay; type: functional; settings: Homo sapiens, MDA-MB-231, 48 h; read-out: EC50; method in brief: as §4
Caco-2 = test: Cytotoxicity against human Caco2 cells assessed as reduction in cell viability after 48 hrs by Hoechst 33342 staining based HCS assay; type: functional; settings: Homo sapiens, Caco-2, 48 h; read-out: EC50; method in brief: as §4
MCF7 = test: Cytotoxicity against human MCF7 cells assessed as reduction in cell viability after 48 hrs by Hoechst 33342 staining based HCS assay; type: functional; settings: Homo sapiens, MCF7, 48 h; read-out: EC50
PC-3 = test: Cytotoxicity against human PC3 cells assessed as reduction in cell viability after 48 hrs by Hoechst 33342 staining based HCS assay; type: functional; settings: Homo sapiens, PC-3, 48 h; read-out: EC50; method in brief: as §4
HCT-116 = test: Cytotoxicity against human HCT116 cells assessed as reduction in cell viability after 48 hrs by Hoechst 33342 staining based HCS assay; type: functional; settings: Homo sapiens, HCT-116, 48 h; read-out: EC50; method in brief: as §4
Fibroblast = test: Cytotoxicity against human fibroblasts assessed as reduction in cell viability after 48 hrs by Hoechst 33342 staining based HCS assay; method in brief: as §4

SMILES | inhibition [1] [%] | inhibition [2] | inhibition [3] | inhibition [6] [%] | IC50 [7] [µM] | IC50 [8] [µM] | IC50 [9] [µM] | IC50 [10] [µM] | IC50 [11] [µM] | inhibition [12] [%] | inhibition [13] [%] | IC50 [14] [µM] | fold change (FC) [15] | other results
CNC(=O)[C@H](C[C@@]1(O)C(=O)Nc2ccccc21)NC(=O)[C@H](C)NC(=O)[C@H](Cc1ccc(OCc2ccccc2)cc1)NC(=O)OC(C)(C)C | 19 | inactive | 13% | 10 | – | – | – | – | – | – | – | – | – | inhibition [4]: 8%; inhibition [5]: inactive
C[C@H](NC(=O)[C@@H](N)Cc1ccc(OCc2ccccc2)cc1)C(=O)N[C@@H](C[C@]1(O)C(=O)Nc2ccccc21)C(=O)NCc1ccccc1 | > 85 | > 85% | > 85% | > 85 | 21.5 | 13 | 10.7 | 27.2 | – | – | – | – | – | –
CC(C)c1ccc(CNC(=O)[C@H](C[C@]2(O)C(=O)Nc3ccccc32)NC(=O)[C@H](C)NC(=O)[C@H](Cc2ccc(OCc3ccccc3)cc2)NC(=O)OC(C)(C)C)cc1 | – | 37% | inactive | > 85 | – | – | – | – | 17.1 | > 85 | > 85 | 10 | 1.3 | –
CC(C)(C)OC(=O)NCCCC[C@H](NC(=O)[C@H](Cc1ccc(OCc2ccccc2)cc1)NC(=O)OC(C)(C)C)C(=O)N[C@@H](C[C@]1(O)C(=O)Nc2ccccc21)C(=O)NCc1ccccc1 | – | 15% | inactive | > 85 | 59 | – | – | – | 25.1 | > 85 | > 85 | 22 | 1.3 | –
C[C@H](NC(=O)[C@H](Cc1ccc(O)cc1)NC(=O)OC(C)(C)C)C(=O)N[C@@H](C[C@]1(O)C(=O)Nc2ccccc21)C(=O)NCc1ccccc1 | 10 | inactive | 19% | 12 | – | 34 | 32 | – | – | – | – | – | – | –
C[C@H](NC(=O)[C@H](Cc1ccc(OCc2ccccc2)cc1)NC(=O)OC(C)(C)C)C(=O)N[C@@H](C[C@]1(O)C(=O)Nc2ccccc21)C(=O)NCc1ccc(-c2ccccc2)cc1 | – | > 85% | inactive | > 85 | 13 | – | – | – | 19.7 | > 85 | > 85 | 28.7 | 1.5 | –

Further lines, with some results ahead:

inhibition [1] [%] | inhibition [2] | inhibition [3] | inhibition [6] [%] | IC50 [7] [µM] | IC50 [8] [µM] | IC50 [9] [µM] | IC50 [10] [µM] | IC50 [11] [µM] | inhibition [12] [%] | inhibition [13] [%] | IC50 [14] [µM] | fold change (FC) [15] | SMILES | other results
> 85 | 20% | 36% | 13 | – | – | – | 79 | – | – | – | – | – | CNC(=O)[C@H](C[C@]1(O)C(=O)Nc2ccccc21)NC(=O)[C@H](C)NC(=O)[C@H](Cc1ccc(OCc2ccccc2)cc1)NC(=O)OC(C)(C)C | inhibition [4]: 24%
– | > 85% | > 85% | > 85 | – | – | – | – | – | > 85 | > 85 | – | – | COc1ccc(C[C@H](NC(=O)[C@H](C)NC(=O)CN2CCOCC2)C(=O)N[C@@H](Cc2ccccc2)C(=O)[C@@]2(C)CO2)cc1 | EC50 (Huh-7): 0.39 µM; EC50 (NCI-H727): 0.3 µM; EC50 (MDA-MB-231): 0.27 µM; EC50 (Caco-2): 1.3 µM; EC50 (MCF7): 0.26 µM; EC50 (PC-3): 0.33 µM; EC50 (HCT-116): 0.11 µM; EC50 (Fibroblast): 0.16 µM
> 85 | > 85% | inactive | > 85 | 10.6 | 7.3 | 7 | 34 | – | – | – | – | – | C[C@H](NC(=O)[C@H](Cc1ccc(OCc2ccccc2)cc1)NC(=O)OC(C)(C)C)C(=O)N[C@@H](C[C@@]1(O)C(=O)Nc2ccccc21)C(=O)NCc1ccccc1 | –
